Consider ten molecules from ChEMBL document CHEMBL1147157, “Virtual screening for novel openers of pancreatic K(ATP) channels” (J Med Chem, 2007).

A short description of test [1]: Inhibition of insulin release from rat INS-1E cells.
The target in test [2] is Sulfonylurea receptor 1, Kir6.2 (Homo sapiens, UniProt Q09428+Q14654). Description: Activity at Kir6.2/SUR1 KATP channels expressed in HEK293 cells assessed as repolarization of tolbutamide-induced membrane depolarization. The class given is cell-based.
Sulfonylurea receptor 1, Kir6.2, sequence (Q14654 whole entry): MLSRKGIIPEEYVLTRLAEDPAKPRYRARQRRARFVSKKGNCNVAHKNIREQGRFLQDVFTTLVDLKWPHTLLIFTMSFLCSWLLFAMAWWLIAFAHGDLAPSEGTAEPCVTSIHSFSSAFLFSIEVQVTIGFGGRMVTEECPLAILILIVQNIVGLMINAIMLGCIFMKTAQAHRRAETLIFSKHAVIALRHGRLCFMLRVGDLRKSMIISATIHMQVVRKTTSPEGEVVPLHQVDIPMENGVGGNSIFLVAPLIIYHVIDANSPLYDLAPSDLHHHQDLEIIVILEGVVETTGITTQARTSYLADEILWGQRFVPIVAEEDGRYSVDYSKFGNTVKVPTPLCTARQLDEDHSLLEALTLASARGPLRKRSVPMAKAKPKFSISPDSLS
Sulfonylurea receptor 1, Kir6.2, sequence (Q09428 whole entry): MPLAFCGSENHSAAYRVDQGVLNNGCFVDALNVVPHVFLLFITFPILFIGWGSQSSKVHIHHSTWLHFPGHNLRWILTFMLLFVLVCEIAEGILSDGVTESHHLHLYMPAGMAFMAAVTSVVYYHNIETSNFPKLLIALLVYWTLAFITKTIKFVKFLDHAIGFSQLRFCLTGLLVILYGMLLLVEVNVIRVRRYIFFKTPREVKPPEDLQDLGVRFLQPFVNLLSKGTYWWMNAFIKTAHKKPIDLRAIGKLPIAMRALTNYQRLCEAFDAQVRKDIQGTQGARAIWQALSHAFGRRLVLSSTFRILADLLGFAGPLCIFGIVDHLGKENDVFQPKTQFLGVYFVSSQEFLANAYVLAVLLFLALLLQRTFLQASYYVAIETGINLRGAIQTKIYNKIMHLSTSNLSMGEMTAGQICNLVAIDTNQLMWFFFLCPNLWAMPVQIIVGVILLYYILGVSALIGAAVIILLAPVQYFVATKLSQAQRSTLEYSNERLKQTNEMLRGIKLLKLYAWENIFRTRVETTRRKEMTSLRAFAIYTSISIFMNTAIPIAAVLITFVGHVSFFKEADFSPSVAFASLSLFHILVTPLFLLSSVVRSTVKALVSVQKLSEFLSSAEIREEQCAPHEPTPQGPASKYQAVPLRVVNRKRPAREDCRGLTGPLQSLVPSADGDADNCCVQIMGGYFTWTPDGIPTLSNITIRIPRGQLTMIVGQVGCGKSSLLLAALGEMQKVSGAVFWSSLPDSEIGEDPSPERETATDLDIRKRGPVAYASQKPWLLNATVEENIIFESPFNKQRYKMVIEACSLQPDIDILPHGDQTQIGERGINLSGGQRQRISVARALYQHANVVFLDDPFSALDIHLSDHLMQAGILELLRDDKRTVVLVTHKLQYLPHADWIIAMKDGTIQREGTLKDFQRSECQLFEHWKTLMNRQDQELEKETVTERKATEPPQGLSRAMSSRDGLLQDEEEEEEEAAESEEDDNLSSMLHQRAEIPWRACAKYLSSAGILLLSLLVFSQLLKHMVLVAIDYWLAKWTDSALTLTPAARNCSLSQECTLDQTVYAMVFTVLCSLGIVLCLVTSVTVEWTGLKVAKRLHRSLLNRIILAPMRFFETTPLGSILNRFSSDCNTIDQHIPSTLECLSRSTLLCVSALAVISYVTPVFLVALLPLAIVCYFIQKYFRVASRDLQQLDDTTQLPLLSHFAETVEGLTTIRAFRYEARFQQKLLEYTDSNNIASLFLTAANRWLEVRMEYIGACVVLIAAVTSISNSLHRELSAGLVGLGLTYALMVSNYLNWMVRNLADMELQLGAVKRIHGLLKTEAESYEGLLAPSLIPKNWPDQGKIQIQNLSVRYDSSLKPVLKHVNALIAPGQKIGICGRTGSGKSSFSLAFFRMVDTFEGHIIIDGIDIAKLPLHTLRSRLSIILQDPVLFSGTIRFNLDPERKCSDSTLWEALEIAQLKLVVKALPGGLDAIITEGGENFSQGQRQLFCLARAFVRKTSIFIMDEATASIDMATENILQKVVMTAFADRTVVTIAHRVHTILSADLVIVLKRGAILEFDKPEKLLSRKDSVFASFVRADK
For test [3], the target named is Sulfonylurea receptor 1, Kir6.2 (Homo sapiens) (UniProt Q14654+Q09428). Description: Activity at Kir6.2/SUR1 KATP channels expressed in HEK293 cells assessed as repolarization of tolbutamide-induced membrane depolarization relative to BPDZ73. The class given is cell-based. The method in brief: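 HEK 293 cells stably expressing human Kir6.2/SUR1, seeded on poly(lysine)-coated plates, cultured 2 days. Membrane-potential fluorescent dye (ex 490/em 550 nm) in loading buffer/HBSS with 10 µM tolbutamide, 34 °C; fluorescence read before and 5-10 min after compound.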

As for `CC1=Nc2ccc(Cl)cc2S(=O)(=O)N1` [DIAZOXIDE], a half-maximal response in test [1] (EC50) required 20.3 µM.

On to `NC(=O)c1ccccc1NS(=O)(=O)c1ccc(Cl)cc1`, for which the EC50 (as a rule, the midpoint of the concentration-response curve) in test [2] is greater than 30 µM. Further, the maximal effect (Emax) (in general, the size of the effect at its maximum, as opposed to the concentration needed) in test [3] is 47%.

With `O=C(Nc1nccs1)c1c(O)c2cc(Cl)ccc2oc1=O`, the IC50 (commonly the point on the concentration scale where inhibition reaches its midpoint) in test [1] was found to be 56 µM. In addition, the EC50 in test [2] was greater than 30 µM. The maximal response (Emax) in test [3] was determined as 171%.

In test [1], `OCCn1c(-c2ccc(F)cc2)cs/c1=N\c1ccc(F)cc1` returned an IC50 of 18 µM. The EC50 in test [2] turned out to be 21 µM. For the same molecule, the Emax in test [3] came to 105%.

As for `CC(=O)Nc1nc2ccccc2n1CCN1CCCC1`, the concentration giving a half-maximal response (EC50) in test [2] was greater than 30 µM. In test [3], the Emax was found to be 55%.

For `O=c1[nH]cnc2ncc(-c3ccccc3)nc12`, in test [2], the half-maximal effective concentration (EC50) was greater than 30 µM. Moreover, the maximal response (Emax) in test [3] was 84%.

Regarding `N#Cc1c(-c2ccccc2)c(-c2ccccc2)n[nH]c1=O`, the EC50 in test [2] was greater than 30 µM. Besides, the Emax in test [3] was determined as 55%.

Regarding `COc1ccc2[nH]c(N3CCCCC3)nc2c1`, in test [2], the concentration giving a half-maximal response (EC50) is greater than 30 µM. The Emax in test [3] is 52%.

In test [1], `COc1ccc2nc(C(F)(F)F)c(C#N)c(N)c2c1` registered an IC50 of 25 µM. The half-maximal effective concentration (EC50) in test [2] amounted to 15 µM. In addition, the Emax in test [3] came to 160%.

Consider `CC(C)NC1=NS(=O)(=O)c2cc(Cl)ccc2N1`, for which it took 0.94 µM to reach half-maximal inhibition in test [1] (IC50). Also, the concentration giving a half-maximal response (EC50) in test [2] turned out to be 0.25 µM. In addition, the Emax in test [3] came to 100%.
